# Screens (PubChem)
# CHO parental Ca: signal in parental CHO cells, OX1R antagonist counter-screen; inhibition, % at 5.6 µM; 330,000 tested, 0.63% active; parental CHO-K1, ATP-induced calcium, Fluo-8 fluorescence;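 active = inhibition above that plate's mean sample inhibition plus 3 SD, cut at about 26% in these data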;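 also: 0% = ATP-challenged DMSO wells and 100% = DMSO wells without ATP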
#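 Test system: parental CHO cells; detection: calcium-sensitive Fluo-8 fluorescence; evaluation: percent inhibition of calcium signal; also added: ATP as calcium-mobilizing challenge; repeats: one well per compound; control set: ATP-challenged DMSO wells low, unchallenged DMSO wells high; compound: single nominal dose of 5.6 µM per compound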
# OX1R antag-1: antagonists of human orexin 1 receptor; CHO/OX1R cells, Fluo-8 calcium fluorescence, orexin A; inhibition, % at 5 µM; 330,000 tested, 0.43% active;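 active = inhibition above its plate's threshold, mean inhibition of all tested compounds on the plate plus 3 SD, cut at about 37% in these data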;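 also: 0% = orexin A challenge wells and 100% = SB-334867-A antagonist wells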
# MPTP block: inhibitors of mitochondrial permeability transition pore. AID 602449. inhibition, % at 10 µM. isolated mouse mitochondria, Ca2+ swelling absorbance, 30 min. 360,000 tested, 1.4% active;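 active = inhibition of 50% or more, scaled per plate between neutral and stimulator controls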;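 also: 0% = DMSO wells given calcium and 100% = 1 mM EGTA wells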
# OX1R antag-2: antagonists of human orexin 1 receptor (OX1R). O43613. inhibition, % at 6.6 µM. OX1R-expressing cells, FRET antagonist read-out. 330,000 tested, 1.8% active. AID 485270; in the data active = inhibition mostly above about 38%, no sharp cut-off; inactive = mostly below about 40%;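 also: 0% = agonist challenge alone and 100% = reference antagonist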
# GPR7 antag: blocks human GPR7 receptor signaling. inhibition, % at 4.4 µM. 290,000 tested, 1.1% active. AID 1861. P48145. GPR7-expressing cells, fluorescence antagonist assay; in the data active = inhibition above about 16%, passing the limit was not always enough;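 also: cells stimulated with the agonist NPW; 0% = agonist with vehicle and 100% = vehicle without agonist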
# Target sequence (P48145 whole entry, looked up): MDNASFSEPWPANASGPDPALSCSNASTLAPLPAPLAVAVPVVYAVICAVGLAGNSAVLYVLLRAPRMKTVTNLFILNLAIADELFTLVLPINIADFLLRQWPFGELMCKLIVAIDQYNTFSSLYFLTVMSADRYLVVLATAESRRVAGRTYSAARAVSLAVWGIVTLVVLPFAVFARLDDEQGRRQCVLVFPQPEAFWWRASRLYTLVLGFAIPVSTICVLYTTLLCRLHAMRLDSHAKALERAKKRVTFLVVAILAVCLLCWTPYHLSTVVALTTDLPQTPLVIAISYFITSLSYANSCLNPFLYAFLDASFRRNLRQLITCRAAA
# Rh123 counter: mitochondrial membrane potential, counter-screen; shares compounds with MPTP block; isolated mitochondria, Rhodamine 123 fluorescence; inhibition, % at 10 µM; 5,000 tested, 78% active; AID 624504; in the data active = inhibition above about 22%;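 also: 0% = DMSO vehicle and 100% = positive control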
# MPTP swell DR: MPTP inhibition, dose response swelling confirmation. shares compounds with MPTP block. 780 tested, 58% active. isolated mitochondria swelling, absorbance. IC50, µM; in the data active = IC50 below about 20 µM
# MPTP counter DR: active in counter-screen for permeability transition pore inhibitors | 780 tested, 49% active | AID 651564 | shares compounds with MPTP block | isolated mitochondria counterscreen, fluorescence read-out | IC50, µM; in the data active = IC50 below about 80 µM
# Starred values were filed as active, the others as inactive; i = inactive; nt = no result shown. Most compounds without a hit are left out; they make up all but 3.8% or so of the library.
SMILES,CHO parental Ca,OX1R antag-1,MPTP block,OX1R antag-2,GPR7 antag,Rh123 counter,others
CCN(c1cccc(C(F)(F)F)c1)S(=O)(=O)c1ccc2c(c1)CCN2C(=O)C1CC1,65*,17,62*,23,-16,64*,
N#Cc1ccc(NC(=S)Nc2ccccc2)cc1,-1,-3,90*,33,-4,92*,
Cc1cc(NC(=O)/C=C/c2ccc(Cl)cc2)no1,1,-10,1,18,-4,nt,
NC(N)=NN=C(c1ccc(F)cc1)c1ccc(C(F)(F)F)cc1,nt,nt,70*,nt,nt,-13,MPTP swell DR=4.8*;MPTP counter DR=41*
CCOc1ncccc1C(=O)N1CCN(S(=O)(=O)c2ccc3c(c2)OCCO3)CC1,-17,-14,0,6,nt,nt,
CCOc1cc(NC(=O)C2CC2)c(OCC)cc1NC(=O)c1cccc(F)c1,0,-12,106*,13,-5,0,MPTP swell DR=>100;MPTP counter DR=>80
O=C(C=P(c1ccccc1)(c1ccccc1)c1ccccc1)c1ccccc1-c1ccccc1C(=O)C=P(c1ccccc1)(c1ccccc1)c1ccccc1,nt,nt,94*,nt,nt,99*,
COc1ccc2cc(C(=O)Nc3ccccc3)sc(=O)c2c1OC,-1,-13,2,36,-6,nt,
CCOc1cc(/C=C\c2nc(O)c([N+](=O)[O-])c(=O)[nH]2)ccc1OC(C)C,-2,-9,0,15,10,nt,
O=C(COC(=O)c1ccc[n+]([O-])c1)Nc1cc([N+](=O)[O-])ccc1Cl,-3,-4,1,26,nt,nt,
CCN1/C(=C/c2ccc3cc(C)ccc3[n+]2CC)Sc2ccc3sccc3c21,48*,29,80*,27,nt,87*,
COc1ccc(CCNC(=O)c2cc(-c3cc(Cl)cc(Cl)c3)oc2C)cc1,-13,-7,77*,3,17,21*,
Cc1ccc(NC(=O)Nc2cccc(C)n2)cc1,-22,-22,2,10,-8,nt,
CCN(CC)c1ccc(CNc2nc3ccccc3n2CCN2CCCCC2)cc1,-25,-29,64*,10,20,96*,
O=C(CCN1CCN(Cc2ccccc2)CC1)Nc1ccc(OCc2ccccc2)cc1,36*,13,86*,16,11,17,MPTP swell DR=7.3*;MPTP counter DR=13*
CCOC(=O)c1ccc(NC(=O)CCc2nc(-c3ccccc3Cl)no2)cc1,28,19,89*,30,-5,76*,
CC(=O)NC(CC(=O)OCC(=O)c1ccc(NC(=O)CC(C)C)cc1)c1ccccc1 (configuration not stated),-3,-19,0,9,nt,nt,
CCN(C1CCCCC1)S(=O)(=O)c1ccc(S(=O)(=O)NCc2ccncc2)cc1,6,0,98*,34,21*,93*,
Cn1c(Cn2c(=O)sc3ccccc32)nnc1SCc1cccc(F)c1,-13,-15,-1,8,-8,nt,
CN1CCN(c2ncnc3c2c(-c2ccccc2)cn3-c2ccc(F)cc2)CC1,-14,6,80*,0,5,-5,MPTP swell DR=20*;MPTP counter DR=>80
C=CCn1c(-c2csc(-c3ccc(Cl)cc3)n2)n[nH]c1=S,-4,-9,1,17,3,nt,
COCCn1c(=N)c(C(=O)NCCc2ccc(OC)cc2)cc2c(=O)n3cccc(C)c3nc21,-19,-36,-7,30,-5,nt,
CCN(C(=O)CSc1nc2ccccc2c(=O)n1CCOC)C1CCS(=O)(=O)C1 (configuration not stated),-6,-6,0,-3,-4,nt,
N#Cc1ccccc1S(=O)(=O)N1CCN(Cc2cc3c(cc2Br)OCCO3)CC1,nt,nt,0,nt,nt,nt,
O=C(Nc1ccccc1Br)C1CCC(=O)N1Cc1ccccc1Cl (configuration not stated),-13,-1,66*,11,3,78*,
SMILES,CHO parental Ca,OX1R antag-1,MPTP block,OX1R antag-2,GPR7 antag,Rh123 counter,others
CC(=O)OCCCNc1cc(Sc2ccc(Cl)cc2)c2nonc2c1[N+](=O)[O-],2,16,9,9,-10,nt,
Fc1ccccc1NC(=S)NCCc1ccccc1,3,-5,1,19,-2,nt,
CCCCC(=O)Nc1cccc(-c2csc(-c3ccccc3)n2)c1,-18,-30,57*,13,-11,58*,
CC1CCc2sc(C(=O)NC3CCN(Cc4ccccc4)CC3)cc2C1 (configuration not stated),-20,30,1,2,nt,nt,
CN1CCN(c2cc3c(c4c2[nH]c2ccccc24)C(=O)CC(C)(C)C3)CC1,5,-27,84*,6,20,-42,
COc1ccc(-c2nc(N3CCN(C)CC3)sc2-c2ccc(OC)cc2)cc1,-27,-21,74*,13,-1,-18,MPTP swell DR=i;MPTP counter DR=>80
